Here are results for 14 molecules from ChEMBL document CHEMBL1127011, “Structure-activity relationship of glycine betaine analogs on osmotolerance of enteric bacteria” (1993).

Holding throughout (format): functional
Assay [1] deals with Escherichia coli. The experiment in a line: Maximum NaCl molar concentration that showed 50% bacterial growth in Escherichia coli K10 at MM+0.1 mmol Choline. In outline:
(§1)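 Single colony from MacConkey agar subcultured overnight in minimal medium at 37 °C. Inoculum: 1:200 dilution of 0.5 McFarland standard (~5 × 10^5 cfu/mL final) into minimal medium with NaCl 0.1–1 M in 0.1 M steps. Test compound 0.1 mM, alone or with GB or Chol 0.1 mM. OD600 read at 48 h. Endpoint is highest NaCl giving ≥50% growth versus full-growth tubes. Mean of three ±SD.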

Assay [2] relates to Escherichia coli. The assay can be described thus: Maximum NaCl molar concentration that showed 50% bacterial growth in Escherichia coli 31 at MM+0.1 mmol GB (Glycine Betaine). The gist of the method:
as §1

Assay [3] deals with Escherichia coli. The assay can be described thus: Maximum NaCl molar concentration that showed 50% bacterial growth in Escherichia coli ATCC 25922 at MM+0.1 mmol GB (Glycine Betaine). The gist of the method: as §1
In assay [4] the test system is Escherichia coli. The assay can be described thus: Maximum NaCl molar concentration that showed 50% bacterial growth in Escherichia coli K10 at minimum media (MM). In outline:
as §1

Assay [5] deals with Escherichia coli. The experiment in a line: Maximum NaCl molar concentration that showed 50% bacterial growth in Escherichia coli 31 at minimum media (MM). The gist of the method:
as §1

The subject of assay [6] is Escherichia coli. The assay can be described thus: Maximum NaCl molar concentration that showed 50% bacterial growth in Escherichia coli ATCC 25922 at MM+0.1 mmol Choline. The gist of the method:
as §1

Assay [7] has as its system Escherichia coli. The experiment in a line: Maximum NaCl molar concentration that showed 50% bacterial growth in Escherichia coli 31 at MM+0.1 mmol Choline. In outline:
as §1

In assay [8] the test system is Escherichia coli. The assay can be described thus: Maximum NaCl molar concentration that showed 50% bacterial growth in Escherichia coli K10 at MM+0.1 mmol GB (Glycine Betaine). The gist of the method:
as §1

Assay [9] concerns Escherichia coli. The assay can be described thus: Maximum NaCl molar concentration that showed 50% bacterial growth in Escherichia coli ATCC 25922 at minimum media (MM). The gist of the method:
as §1

As for `C[N+]1(CS(=O)(=O)[O-])CCCCC1`, the Max salt tolerance is on record as 0.5 with Escherichia coli [1]; 0.93 in the assay with Escherichia coli [2]; 0.86 with Escherichia coli [3]; 0.35 in the assay with Escherichia coli [4]; 0.43 with Escherichia coli [5]; 0.2 with Escherichia coli [6]. Also, the Max salt tolerance in the assay on Escherichia coli [7] was found to be 0.88; in the assay with Escherichia coli [8], 0.9; in the assay with Escherichia coli [9], 0.13.

Turning to `C[N+](C)(C)CC(=O)[N-]S(=O)(=O)c1ccc(NC(=O)CI)cc1`, the Max salt tolerance with Escherichia coli [1] stood at 0.8; with Escherichia coli [2], 0.9; in the assay with Escherichia coli [3], 0.86; in the assay on Escherichia coli [4], 0.3; in the assay on Escherichia coli [5] it was 0.63; in the assay on Escherichia coli [6] it was 0.8. The Max salt tolerance in the assay with Escherichia coli [7] amounted to 0.8; in the assay on Escherichia coli [8], 0.86; in the assay with Escherichia coli [9] it was 0.1.

With `C[N+]1(CS(=O)(=O)[O-])CCCC1`, the Max salt tolerance in the assay on Escherichia coli [1] is recorded as 0.6; in the assay with Escherichia coli [2], 0.93; with Escherichia coli [3] it was 0.87; in the assay with Escherichia coli [4], 0.5; in the assay with Escherichia coli [5], 0.7; in the assay on Escherichia coli [6], 0.2. Also, the Max salt tolerance in the assay on Escherichia coli [7] is on record as 0.86; in the assay on Escherichia coli [8], 0.97; with Escherichia coli [9], 0.13.

`C[N+](C)(C)CP(=O)([O-])O` [HYDROGEN (TRIMETHYLAMMONIO)METHYLPHOSPHONATE]: the Max salt tolerance in the assay with Escherichia coli [1] turned out to be 0.77; in the assay on Escherichia coli [2] it was 0.9; with Escherichia coli [3] it was 0.8; with Escherichia coli [4] it was 0.4; in the assay with Escherichia coli [5], 0.6; in the assay with Escherichia coli [6], 0.77. The Max salt tolerance turned out to be 0.83 in the assay with Escherichia coli [7], 0.87 in the assay on Escherichia coli [8] and 0.33 with Escherichia coli [9].

On to `Br.C[N+](C)(C)CC(=O)[N-]S(=O)(=O)c1ccc(NC(=O)CBr)cc1`, for which the Max salt tolerance in the assay with Escherichia coli [1] is reported as 0.8; with Escherichia coli [2], 0.9; in the assay with Escherichia coli [3], 0.86; in the assay on Escherichia coli [4], 0.3; in the assay on Escherichia coli [5], 0.63; with Escherichia coli [6], 0.8. The Max salt tolerance with Escherichia coli [7] stood at 0.8; in the assay on Escherichia coli [8] it was 0.86; with Escherichia coli [9], 0.1.

On to `C[N+](C)(C)CC(=O)[N-]S(=O)(=O)c1ccccc1`, for which the Max salt tolerance in the assay with Escherichia coli [1] is on record as 0.86; in the assay with Escherichia coli [2], 0.9; with Escherichia coli [3], 0.83; in the assay on Escherichia coli [4], 0.56; with Escherichia coli [5], 0.73; with Escherichia coli [6], 0.8. The values for the Max salt tolerance in the assay on Escherichia coli [7], in the assay with Escherichia coli [8] and with Escherichia coli [9] were 0.9, 0.9 and 0.5, respectively.

In the case of `C[N+](C)(C)CS(=O)(=O)[O-]`, the Max salt tolerance with Escherichia coli [1] is recorded as 0.9; in the assay on Escherichia coli [2], 0.9; in the assay on Escherichia coli [3], 0.86; in the assay with Escherichia coli [4], 0.83; with Escherichia coli [5], 0.83; in the assay on Escherichia coli [6] it was 0.33. Also, the figures for the Max salt tolerance in the assay on Escherichia coli [7], in the assay on Escherichia coli [8] and in the assay on Escherichia coli [9] were 0.9, 0.93 and 0.27, respectively.

Take `CC(=O)Nc1ccc(S(=O)(=O)[N-]C(=O)C[N+](C)(C)C)cc1`: the Max salt tolerance with Escherichia coli [1] turned out to be 0.83; with Escherichia coli [2], 0.9; in the assay on Escherichia coli [3], 0.86; in the assay with Escherichia coli [4], 0.57; in the assay on Escherichia coli [5] it was 0.7; with Escherichia coli [6], 0.8. The Max salt tolerance is 0.8 with Escherichia coli [7], 0.9 in the assay on Escherichia coli [8] and 0.4 in the assay with Escherichia coli [9].

`C[N+](C)(C)CC(=O)Nc1ccc(S(N)(=O)=O)cc1.[Cl-]`: the Max salt tolerance stood at 0.86 in the assay with Escherichia coli [1]; 0.9 with Escherichia coli [2]; 0.83 in the assay on Escherichia coli [3]; 0.56 with Escherichia coli [4]; 0.73 in the assay with Escherichia coli [5]; 0.8 in the assay with Escherichia coli [6]. Also, the Max salt tolerance in the assay on Escherichia coli [7] was 0.9; in the assay on Escherichia coli [8] it was 0.9; in the assay on Escherichia coli [9], 0.5.

With `C[N+]1(CS(=O)(=O)[O-])CCOCC1`, the Max salt tolerance with Escherichia coli [1] stood at 0.87; in the assay with Escherichia coli [2], 0.97; with Escherichia coli [3], 0.83; in the assay with Escherichia coli [4], 0.63; in the assay on Escherichia coli [5], 0.77; with Escherichia coli [6], 0.23. The figures for the Max salt tolerance with Escherichia coli [7], in the assay with Escherichia coli [8] and in the assay with Escherichia coli [9] were 0.9, 0.97 and 0.2, respectively.

In the case of `C[N+](C)(C)CC(=O)NS(=O)(=O)c1ccc(N)cc1.[Cl-]`, the Max salt tolerance is on record as 0.86 in the assay with Escherichia coli [1]; 0.9 in the assay on Escherichia coli [2]; 0.83 in the assay on Escherichia coli [3]; 0.56 in the assay with Escherichia coli [4]; 0.73 in the assay with Escherichia coli [5]; 0.8 in the assay with Escherichia coli [6]. In addition, the Max salt tolerance is 0.9 in the assay on Escherichia coli [7], 0.9 with Escherichia coli [8] and 0.5 with Escherichia coli [9].

`CCC(=O)Nc1ccc(S(=O)(=O)[N-]C(=O)C[N+](C)(C)C)cc1`: the Max salt tolerance in the assay on Escherichia coli [1] amounted to 0.83; in the assay with Escherichia coli [2], 0.9; in the assay on Escherichia coli [3], 0.86; in the assay on Escherichia coli [4], 0.57; in the assay on Escherichia coli [5], 0.7; in the assay on Escherichia coli [6], 0.8. Moreover, the Max salt tolerance came to 0.8 with Escherichia coli [7], 0.9 in the assay with Escherichia coli [8] and 0.4 with Escherichia coli [9].

As to `C[N+](C)(C)CC(=O)Nc1ccc(S(=O)(=O)NC(=O)C[N+](C)(C)C)cc1.[Cl-].[Cl-]`, the Max salt tolerance with Escherichia coli [1] is given as 0.86; with Escherichia coli [2], 0.9; in the assay on Escherichia coli [3] it was 0.83; in the assay with Escherichia coli [4], 0.56; with Escherichia coli [5] it was 0.73; in the assay on Escherichia coli [6], 0.8. In addition, the Max salt tolerance in the assay with Escherichia coli [7] was determined as 0.9; in the assay with Escherichia coli [8], 0.9; in the assay on Escherichia coli [9], 0.5.

`C[N+](C)(C)CC(=O)[N-]S(=O)(=O)c1ccc(NC(=O)CCl)cc1`: the Max salt tolerance is listed as 0.8 in the assay on Escherichia coli [1]; 0.9 in the assay with Escherichia coli [2]; 0.86 with Escherichia coli [3]; 0.3 with Escherichia coli [4]; 0.63 in the assay with Escherichia coli [5]; 0.8 with Escherichia coli [6]. Besides, the Max salt tolerance in the assay with Escherichia coli [7] was found to be 0.8; with Escherichia coli [8], 0.86; in the assay on Escherichia coli [9], 0.1.
